These results are taken from ChEMBL document CHEMBL1144743, “Identification of prostaglandin D2 receptor antagonists based on a tetrahydropyridoindole scaffold” (Bioorg Med Chem Lett, 2008).

The nature of series [1]: Antagonist activity at PGD2 subtype 1 in human platelet rich plasma assessed as inhibition of PGD2-induced accumulation of cAMP. The class given is functional. The essentials: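 Blood from normal human volunteers; PRP prepared by centrifugation at 150g for 15 min. IBMX added (2 mM final) to block cAMP degradation. PRP samples preincubated 10 min at 37 °C with increasing compound concentrations in DMSO before PGD2 challenge. Reaction stopped with ethanol to lyse cells and extract cAMP. IC50 reported.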

The nature of series [2]: Binding affinity to human recombinant PGD2 receptor subtype 1 by radioligand competition binding assay. In outline:
(§1)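 Radioligand competition binding on recombinant human receptors, DP1 or thromboxane TP receptor; Ki values reported.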
Background: Loss of bound radioactivity is the signal in a displacement assay; it reports binding, not function.

The target of a further series is T1, Thromboxane A2 receptor (Homo sapiens, UniProt P21731).
T1 sequence (P21731 whole entry): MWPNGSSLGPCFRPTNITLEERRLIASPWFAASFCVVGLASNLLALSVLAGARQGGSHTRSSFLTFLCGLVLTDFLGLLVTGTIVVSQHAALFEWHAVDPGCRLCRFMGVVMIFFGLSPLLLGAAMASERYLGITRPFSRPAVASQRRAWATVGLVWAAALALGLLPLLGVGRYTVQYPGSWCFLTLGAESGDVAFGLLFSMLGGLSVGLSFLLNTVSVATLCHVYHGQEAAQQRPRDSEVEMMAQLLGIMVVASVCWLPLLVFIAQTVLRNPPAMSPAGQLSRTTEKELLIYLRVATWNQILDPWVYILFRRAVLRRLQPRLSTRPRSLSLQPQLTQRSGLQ
Put plainly: Binding affinity to human recombinant TP receptor by radioligand competition binding assay. In outline:
as §1

A short description of series [3]: Bioavailability in rat. The format is ADME, organism-based. To be noted: in vivo.
Series [4] can be described thus: Half life in rat. The format is ADME, organism-based. The conditions noted are these: in vivo.
Series [5] concerns the target T2, Prostaglandin E2 receptor EP1 subtype (Homo sapiens, UniProt P34995).
T2 sequence (P34995 whole entry): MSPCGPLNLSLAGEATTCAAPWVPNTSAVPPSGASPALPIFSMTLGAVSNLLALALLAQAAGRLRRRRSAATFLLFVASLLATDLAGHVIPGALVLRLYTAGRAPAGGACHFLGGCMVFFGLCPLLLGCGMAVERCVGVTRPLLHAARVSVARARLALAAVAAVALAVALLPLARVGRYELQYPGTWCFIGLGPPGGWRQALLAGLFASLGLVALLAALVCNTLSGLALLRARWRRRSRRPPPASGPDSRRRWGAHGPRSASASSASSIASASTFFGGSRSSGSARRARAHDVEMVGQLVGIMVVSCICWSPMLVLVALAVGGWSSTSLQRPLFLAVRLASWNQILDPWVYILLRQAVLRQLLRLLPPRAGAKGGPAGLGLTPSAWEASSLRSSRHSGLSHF
As to the kind of experiment: Binding affinity to EP1 receptor.

The target of series [6] is Prostaglandin E2 receptor EP2 subtype (Homo sapiens, UniProt P43116). Put plainly: Binding affinity to EP2 receptor.
Prostaglandin E2 receptor EP2 subtype, sequence (P43116 whole entry): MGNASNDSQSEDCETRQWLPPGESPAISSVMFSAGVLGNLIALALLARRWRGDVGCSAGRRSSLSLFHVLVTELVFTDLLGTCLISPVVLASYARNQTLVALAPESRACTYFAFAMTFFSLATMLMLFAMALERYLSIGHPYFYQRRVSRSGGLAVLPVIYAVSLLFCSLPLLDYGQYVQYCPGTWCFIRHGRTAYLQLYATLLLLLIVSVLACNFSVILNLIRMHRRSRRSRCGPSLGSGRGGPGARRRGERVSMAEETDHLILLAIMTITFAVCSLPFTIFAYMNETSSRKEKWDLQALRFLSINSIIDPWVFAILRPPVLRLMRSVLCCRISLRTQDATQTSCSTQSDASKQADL
Series [7] has as its target T3, Prostaglandin E2 receptor EP3 subtype (Homo sapiens, UniProt P43115).
T3 sequence (P43115 whole entry): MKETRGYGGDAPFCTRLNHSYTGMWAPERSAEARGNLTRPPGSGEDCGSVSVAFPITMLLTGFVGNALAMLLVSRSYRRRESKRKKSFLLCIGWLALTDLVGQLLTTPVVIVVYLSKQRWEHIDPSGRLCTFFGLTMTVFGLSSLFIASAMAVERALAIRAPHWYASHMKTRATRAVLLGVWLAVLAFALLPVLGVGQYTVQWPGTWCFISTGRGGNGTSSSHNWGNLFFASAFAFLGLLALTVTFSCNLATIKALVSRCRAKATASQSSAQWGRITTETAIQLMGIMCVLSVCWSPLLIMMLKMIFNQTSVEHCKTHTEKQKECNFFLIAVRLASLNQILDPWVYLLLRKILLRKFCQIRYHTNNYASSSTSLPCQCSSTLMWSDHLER
Put plainly: Binding affinity to EP3 receptor.

Series [8] concerns the target Prostaglandin E2 receptor EP4 subtype (Homo sapiens, UniProt P35408). As to the kind of experiment: Binding affinity to EP4 receptor.
For series [9], the target named is Prostaglandin F2-alpha receptor (Homo sapiens, UniProt P43088). As to the kind of experiment: Binding affinity to FP receptor.
Prostaglandin F2-alpha receptor, sequence (P43088 whole entry): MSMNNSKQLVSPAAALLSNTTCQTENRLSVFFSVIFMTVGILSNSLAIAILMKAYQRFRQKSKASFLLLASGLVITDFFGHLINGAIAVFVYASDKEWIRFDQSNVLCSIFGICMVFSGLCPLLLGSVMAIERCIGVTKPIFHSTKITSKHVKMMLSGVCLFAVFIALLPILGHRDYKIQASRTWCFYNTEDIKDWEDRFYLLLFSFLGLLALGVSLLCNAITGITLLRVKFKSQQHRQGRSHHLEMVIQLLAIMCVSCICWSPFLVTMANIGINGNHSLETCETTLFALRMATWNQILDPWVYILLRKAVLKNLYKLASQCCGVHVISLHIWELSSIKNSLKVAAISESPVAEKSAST
In the next series the target is Prostacyclin receptor (Homo sapiens, UniProt P43119). As to the kind of experiment: Binding affinity to IP receptor.
Prostacyclin receptor, sequence (P43119 whole entry): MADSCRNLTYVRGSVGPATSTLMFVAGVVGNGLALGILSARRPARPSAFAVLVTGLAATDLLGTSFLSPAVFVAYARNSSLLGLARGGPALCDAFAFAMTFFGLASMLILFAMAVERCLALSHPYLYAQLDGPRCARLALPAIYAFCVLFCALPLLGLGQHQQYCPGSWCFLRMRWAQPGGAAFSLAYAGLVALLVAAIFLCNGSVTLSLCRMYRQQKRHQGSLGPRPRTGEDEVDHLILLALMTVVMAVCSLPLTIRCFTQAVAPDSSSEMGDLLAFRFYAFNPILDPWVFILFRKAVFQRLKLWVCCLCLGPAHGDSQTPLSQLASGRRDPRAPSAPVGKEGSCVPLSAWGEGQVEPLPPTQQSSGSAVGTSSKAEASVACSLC
The target in series [10] is T4, Prostaglandin D2 receptor 2 (Homo sapiens, UniProt Q9Y5Y4).
T4 sequence (Q9Y5Y4 whole entry): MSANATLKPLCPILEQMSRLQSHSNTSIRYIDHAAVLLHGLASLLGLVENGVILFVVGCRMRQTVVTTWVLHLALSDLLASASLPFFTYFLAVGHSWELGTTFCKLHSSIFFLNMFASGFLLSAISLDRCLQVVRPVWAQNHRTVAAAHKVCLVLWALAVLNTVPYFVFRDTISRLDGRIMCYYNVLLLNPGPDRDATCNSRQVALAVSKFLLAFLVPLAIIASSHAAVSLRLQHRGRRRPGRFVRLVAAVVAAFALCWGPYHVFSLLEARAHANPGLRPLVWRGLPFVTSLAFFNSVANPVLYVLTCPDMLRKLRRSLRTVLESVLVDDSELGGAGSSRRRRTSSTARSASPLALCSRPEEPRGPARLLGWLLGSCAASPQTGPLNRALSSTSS
As to the kind of experiment: Binding affinity to CRTH2 receptor.

pIC50, pKi: −log10 of the molar value. Bounds are passed on as bounds.

Prostaglandin E2 receptor EP4 subtype, sequence (P35408 whole entry): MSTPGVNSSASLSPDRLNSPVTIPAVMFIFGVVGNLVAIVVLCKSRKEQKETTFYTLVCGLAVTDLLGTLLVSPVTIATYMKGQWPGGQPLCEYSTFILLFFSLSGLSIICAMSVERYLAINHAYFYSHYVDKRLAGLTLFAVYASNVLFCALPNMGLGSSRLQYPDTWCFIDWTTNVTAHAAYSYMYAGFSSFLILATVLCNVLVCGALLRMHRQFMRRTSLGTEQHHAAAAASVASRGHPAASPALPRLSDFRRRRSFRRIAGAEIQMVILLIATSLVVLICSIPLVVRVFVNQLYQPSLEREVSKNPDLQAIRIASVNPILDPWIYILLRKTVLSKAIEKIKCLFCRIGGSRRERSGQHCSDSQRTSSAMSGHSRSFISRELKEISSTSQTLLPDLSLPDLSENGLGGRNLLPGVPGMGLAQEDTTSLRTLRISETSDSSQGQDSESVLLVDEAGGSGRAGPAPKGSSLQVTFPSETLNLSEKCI

As to `CS(=O)(=O)c1cc(F)cc2c1c(Sc1ccc(Cl)cc1F)c1n2CCC1CC(=O)O` (stereo not given), the pIC50 (commonly −log10 of the IC50, conventionally taken in molar units) in series [1] was 7.49. For the same molecule, the pKi (usually −log10 of the Ki, conventionally taken in molar units) in [2] was 8.46; at Thromboxane A2 receptor, 6.70.

With `CCC(CC)c1cc(F)cc2c1c(Sc1ccc(Cl)cc1)c1n2CCC1CC(=O)O` (stereo not given), the negative-log IC50 (pIC50) in [1] was 7.67. In addition, the pKi in [2] was 8.09; on Thromboxane A2 receptor, 6.44.

As for `O=C(O)CC1CCn2c1c(Sc1ccc(Cl)cc1)c1c(Br)cc(F)cc12` (stereo not given), the pKi is 8.11 in series [2] and 7.77 at Thromboxane A2 receptor.

Regarding `CC(C)C(O)c1cc(F)cc2c1c(Sc1ccc(Cl)cc1)c1n2CCC1CC(=O)O` (stereo not given), the pIC50 in [1] was 6.29. Further, the results for the pKi (in series [2]; on Thromboxane A2 receptor) were 8.10 and 6.32, respectively.

With `CC(O)c1cc(F)cc2c1c(Sc1ccc(Cl)cc1)c1n2CCC1CC(=O)O` (stereo not given), the pIC50 in series [1] is 7.25. In addition, the pKi in series [2] was 8.60; on Thromboxane A2 receptor, 6.56.

Consider `CS(=O)(=O)c1cc(F)cc2c1c(-c1cccc(-c3ccccc3)c1)c1n2CCC1CC(=O)O` (stereo not given), for which the pIC50 in series [1] was 7.50. Also, the figures for the pKi (in series [2]; on Thromboxane A2 receptor) were 8.77 and 6.51, respectively.

On to `CCS(=O)(=O)c1cc(F)cc2c1c(Sc1ccc(Cl)cc1)c1n2CCC1CC(=O)O` (stereo not given), for which the pIC50 in [1] was 7.47. Further, the negative logarithm of the Ki (pKi) was 8.64 in series [2] and 6.60 at Thromboxane A2 receptor.

Regarding `CS(=O)(=O)c1cc(F)cc2c1c(C(=O)c1ccc(Cl)cc1)c1n2CCC1CC(=O)O` (stereo not given), the pKi in series [2] was 8.16; on Thromboxane A2 receptor, 5.16.

Turning to `CC(=O)c1cc(F)cc2c1c(Sc1ccc(Cl)cc1)c1n2CCC1CC(=O)O` (stereo not given), the pIC50 in series [1] was 7.00. Besides, the results for the pKi (in series [2]; at Thromboxane A2 receptor) were 8.44 and 6.17, respectively.

As for `CS(=O)(=O)c1cc(F)cc2c1c(Cc1ccc(Cl)cc1)c1n2CCC1CC(=O)O` (stereo not given), the pIC50 in series [1] was 8.33. Moreover, the pKi is 9.30 in series [2] and 7.93 on Thromboxane A2 receptor.

As for `CSC(C)c1cc(F)cc2c1c(Sc1ccc(Cl)cc1)c1n2CCC1CC(=O)O` (stereo not given), the pIC50 in [1] is 8.39. Besides, the pKi in series [2] is 8.80; on Thromboxane A2 receptor, 7.56.

On to `CS(=O)(=O)c1cc(F)cc2c1c(Sc1ccc(Cl)cc1)c1n2CCC1CC(=O)O` (stereo not given), for which, in series [1], the pIC50 was 7.98. The results for the pKi (in [2]; at Thromboxane A2 receptor) were 8.89 and 6.65, respectively.

For `O=C(O)CC1CCn2c1c(Sc1ccc(Cl)cc1)c1ccc(F)cc12` (stereo not given), the pKi is 6.88 in series [2] and 7.77 at Thromboxane A2 receptor.

On to `CC(c1ccc(Cl)cc1)c1c2n(c3cc(F)cc(S(C)(=O)=O)c13)CCC2CC(=O)O` (stereo not given), for which the pKi was 7.83 in series [2] and 5.50 on Thromboxane A2 receptor.

Take `CS(=O)(=O)c1cc(F)cc2c1c(Sc1ccc(C(F)(F)F)cc1)c1n2CCC1CC(=O)O` (stereo not given): the negative logarithm of the IC50 (pIC50) in series [1] is 7.53. Further, the pKi is 8.74 in series [2] and 6.54 at Thromboxane A2 receptor.

As for `CS(=O)(=O)c1cc(F)cc2c1c(CCc1ccc(Cl)cc1)c1n2CCC1CC(=O)O` (stereo not given), the pKi in [2] is 7.72; at Thromboxane A2 receptor, 6.66.

For `CS(=O)(=O)c1cc(F)cc2c1c(Sc1ccc3ccccc3c1)c1n2CCC1CC(=O)O` (stereo not given), the negative-log IC50 (pIC50) in series [1] was 7.40. Besides, the figures for the negative logarithm of the Ki (pKi) (in series [2]; at Thromboxane A2 receptor) were 8.92 and 6.23, respectively.

`CS(=O)(=O)c1cc(F)cc2c1c(C(=O)c1ccc(Cl)cc1)c1n2CCCC1CC(=O)O` (stereo not given): the pIC50 in [1] was 8.34. In series [3], the bioavailability – broadly, dose-corrected exposure relative to a reference, in per cent – came out at 100%. The half-life – broadly, the time in which the quantity being followed falls by half – in [4] is 4.4 h. Further, the negative logarithm of the Ki (pKi) in series [2] was 8.52; on Thromboxane A2 receptor, 6.29.

`CCC(OC)c1cc(F)cc2c1c(Sc1ccc(Cl)cc1)c1n2CCC1CC(=O)O` (stereo not given): in [1], the pIC50 was 8.17. For the same molecule, the pKi in [2] was 8.96; at Thromboxane A2 receptor, 6.70.

In the case of `CC(C)c1cc(F)cc2c1c(Sc1ccc(Cl)cc1)c1n2CCC1CC(=O)O` (stereo not given), the pIC50 in series [1] is 8.07. Also, the pKi in series [2] is 8.62; at Thromboxane A2 receptor, 7.34.

Turning to `CS(=O)(=O)c1cc(F)cc2c1c(C(=O)c1ccc(Cl)cc1)c1n2CCCCC1CC(=O)O` (stereo not given), the pIC50 in series [1] was 8.28. For the same molecule, the negative-log Ki (pKi) in [2] was 8.85; on Thromboxane A2 receptor, 6.17.

In the case of `CS(=O)(=O)c1cc(F)cc2c1c(C(=O)c1ccc(Cl)cc1)c1n2CCC[C@H]1CC(=O)O`, the pKi in series [5] was 5.66; in series [6], under 4.53; in [7], under 4.67; in series [8], under 4.79; in series [9], under 4.61; on Prostacyclin receptor, under 4.65. In addition, the pKi in series [2] is 7.44; on Thromboxane A2 receptor, 5.15.

Take `O=C(O)CC1CCn2c1c(Sc1ccc(Cl)cc1)c1c(C3CC3)cc(F)cc12` (stereo not given): the pKi in [2] was 8.24; at Thromboxane A2 receptor, 6.87.

Turning to `CS(=O)(=O)c1cc(F)cc2c1c(C(=O)c1ccc(Cl)cc1)c1n2CCC[C@@H]1CC(=O)O`, the pIC50 in series [1] is 8.34. Moreover, the negative-log Ki (pKi) in series [10] was 4.72; in series [5] it was 6.85; in [6] it was 5.47; in [7] it was 5.30; in [8], under 4.78; in [9], 4.68. The pKi was under 4.67 on Prostacyclin receptor, 9.00 in series [2] and 6.77 at Thromboxane A2 receptor.
